In general, Ki refers to the dissociation constant of the complex between target and ligand, obtained from inhibition or displacement.

SMILES strings stand for the structures.

For test [1], the target named is T1, Beta-lactamase (Aeromonas hydrophila, UniProt Q44079). Nature of the test: Inhibition of Aeromonas hydrophila beta lactamase CphA by competitive inhibition assay.
For test [2], the target named is T1, Beta-lactamase. Nature of the test: Inhibition of Aeromonas hydrophila beta lactamase CphA at pH 8.0.
Test [3] deals with T1, Beta-lactamase. In words: Inhibition of Aeromonas hydrophila beta lactamase CphA at pH 7.0.
The target of test [4] is T1, Beta-lactamase. Nature of the test: Inhibition of Aeromonas hydrophila beta lactamase CphA at pH 9.0.
Test [5] can be described thus: Inhibition of Aeromonas hydrophila beta lactamase CphA N116H-N220G mutant by competitive inhibition assay. Put shortly: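 Purified double-mutant enzyme (0.03–0.7 nM) in 20 mM HEPES pH 7.0 with 20 μg/ml BSA. Imipenem was varied 20–200 μM at three inhibitor concentrations and without inhibitor, with no preincubation, at 30°C. Initial rates were Hanes-linearized to give the competitive Ki. The dizinc form was run separately with cefotaxime in 20 mM cacodylate pH 6.5, BSA, 100 μM ZnCl2.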

The target in test [6] is T1, Beta-lactamase. In words: Inhibition of Aeromonas hydrophila beta lactamase CphA at pH 10.0.

T1 sequence (Q44079 whole entry): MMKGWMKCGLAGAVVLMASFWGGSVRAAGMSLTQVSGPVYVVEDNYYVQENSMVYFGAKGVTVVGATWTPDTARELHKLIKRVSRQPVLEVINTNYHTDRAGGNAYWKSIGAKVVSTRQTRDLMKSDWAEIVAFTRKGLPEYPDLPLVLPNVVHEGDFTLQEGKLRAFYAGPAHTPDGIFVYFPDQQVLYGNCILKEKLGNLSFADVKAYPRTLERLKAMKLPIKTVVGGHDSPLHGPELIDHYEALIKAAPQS

The molecule `O=C(O)c1cccnc1C(=O)O` [QUINOLINIC ACID] registered a Ki in test [1] of 200 µM.
The same measure, in the same setting: the same measure for `O=C(O)c1ccc(C(=O)O)nc1` [PYRIDINE-2,5-DICARBOXYLIC ACID]: 420 µM.
Take `O=C(O)c1ccccn1` [2-PICOLINIC ACID]: the Ki in test [2] came out at 76 µM; in test [1], 5.7 µM; in test [3], 46 µM; in test [4] it was 440 µM; in test [5] it was 13 µM; in test [6], 1100 µM.
In the case of `O=C(O)c1ccncc1C(=O)O`, affinity in test [1] was put at a Ki of 1100 µM.

These data come from ChEMBL document CHEMBL1143847, “Competitive inhibitors of the CphA metallo-beta-lactamase from Aeromonas hydrophila” (Antimicrob Agents Chemother, 2007).
